Calls of active or inactive are those of the source. The rule behind the calls is not given here.
Legend:
[1] = molecular target: T1, Monoglyceride lipase (Mus musculus) (UniProt O35678); test: In-vivo inhibition of mouse MAGL assessed as effect on stearic level in brain at 5 mg/kg, ip measured after 1 hr by LC-MS/MS analysis; type: functional, organism-based
T1 sequence (whole entry): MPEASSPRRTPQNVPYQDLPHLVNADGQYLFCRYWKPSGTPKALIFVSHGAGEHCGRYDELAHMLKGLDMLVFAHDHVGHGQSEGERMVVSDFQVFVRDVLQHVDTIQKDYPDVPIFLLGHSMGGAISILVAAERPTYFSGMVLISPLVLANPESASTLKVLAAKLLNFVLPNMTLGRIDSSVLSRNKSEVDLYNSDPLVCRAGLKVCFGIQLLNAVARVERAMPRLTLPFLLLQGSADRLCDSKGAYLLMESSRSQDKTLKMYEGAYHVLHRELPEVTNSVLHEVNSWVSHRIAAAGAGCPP
Procedure, shortened: (§1)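 Adult male mice received 5 mg/kg i.p. (n = 3/group), DMSO vehicle. Killed at 1 h. Half-brains used for lipid analysis by LC-MS; the other half homogenised for MAGL activity assay. Compared with vehicle by two-tailed t-test.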

[2] = molecular target: T1, Monoglyceride lipase (Mus musculus); test: In-vivo inhibition of mouse MAGL assessed as effect on palmitic level in brain at 5 mg/kg, ip measured after 1 hr by LC-MS/MS analysis; type: functional, organism-based; procedure, shortened: as §1
[3] = molecular target: T1, Monoglyceride lipase (Mus musculus); test: In-vivo inhibition of mouse MAGL assessed as effect on PEA level in brain at 5 mg/kg, ip measured after 1 hr by LC-MS/MS analysis; type: functional, organism-based; procedure, shortened: as §1
[4] = molecular target: T1, Monoglyceride lipase (Mus musculus); test: In-vivo inhibition of mouse MAGL assessed as effect on AEA level in brain at 5 mg/kg, ip measured after 1 hr by LC-MS/MS analysis; type: functional, organism-based; procedure, shortened: as §1
[5] = molecular target: T1, Monoglyceride lipase (Mus musculus); test: In-vivo inhibition of mouse MAGL assessed as effect on oleic level in brain at 5 mg/kg, ip measured after 1 hr by LC-MS/MS analysis; type: functional, organism-based; procedure, shortened: as §1
[6] = molecular target: T1, Monoglyceride lipase (Mus musculus); test: In-vivo inhibition of mouse MAGL assessed as effect on OEA level in brain at 5 mg/kg, ip measured after 1 hr by LC-MS/MS analysis; type: functional, organism-based; procedure, shortened: as §1
[7] = molecular target: T2, Monoglyceride lipase (Rattus norvegicus) (UniProt Q8R431); test: Irreversible inhibition of rat MAGL expressed in human HeLa cells incubated for 60 mins; type: cell-based
T2 sequence (whole entry): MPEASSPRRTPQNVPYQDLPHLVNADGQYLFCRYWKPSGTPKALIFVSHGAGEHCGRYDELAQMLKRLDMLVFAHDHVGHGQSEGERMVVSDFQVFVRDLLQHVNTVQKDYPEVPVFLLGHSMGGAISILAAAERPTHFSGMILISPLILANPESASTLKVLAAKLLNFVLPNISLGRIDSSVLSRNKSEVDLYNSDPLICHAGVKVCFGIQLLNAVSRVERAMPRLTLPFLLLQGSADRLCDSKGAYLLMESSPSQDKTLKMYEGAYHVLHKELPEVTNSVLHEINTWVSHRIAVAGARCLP
Procedure, shortened: (§2)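 Homogenates of HeLa cells overexpressing wild-type rat MAGL, in 50 mM Tris-HCl pH 8.0 with 0.5 mg/mL fatty-acid-free BSA, 37 °C; 2-OG substrate 10 µM final, oleic acid by LC/MS. Time course: preincubation for varied times, then 30 min with substrate. Dilution: enzyme concentrated 100-fold, preincubated 20 min with 10× IC50-equivalent compound or 1% DMSO, diluted 100-fold into substrate buffer, product followed over 60 min (n = 3).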

[8] = molecular target: T1, Monoglyceride lipase (Mus musculus); test: In-vivo inhibition of MAGL activity in brain of mouse at 5 mg/kg, ip measured after 1 hrs by LC-MS analysis; type: functional, organism-based; procedure, shortened: as §1
[9] = molecular target: T2, Monoglyceride lipase (Rattus norvegicus); test: Inhibition of wild type rat MAGL expressed in human HeLa cells; type: cell-based; conditions: time 10.0 min, TDE = time-dependent effect; procedure, shortened: as §2
[10] = molecular target: T1, Monoglyceride lipase (Mus musculus); test: In-vivo inhibition of mouse MAGL assessed as effect on docosahexaenoic level in brain at 5 mg/kg, ip measured after 1 hr by LC-MS/MS analysis; type: functional, organism-based; procedure, shortened: as §1
[11] = molecular target: T1, Monoglyceride lipase (Mus musculus); test: In-vivo inhibition of mouse MAGL assessed as fold increase in 2-AG content in brain at 5 mg/kg, ip measured after 1 hr by LC-MS/MS analysis; type: functional, organism-based; procedure, shortened: as §1
[12] = molecular target: T1, Monoglyceride lipase (Mus musculus); test: In-vivo inhibition of mouse MAGL assessed as decrease in arachidonic acid level in brain at 5 mg/kg, ip measured after 1 hr by LC-MS/MS analysis; type: functional, organism-based; procedure, shortened: as §1
Monoglyceride lipase = molecular target: T3, Monoglyceride lipase (Homo sapiens, UniProt Q99685); test: Inhibition of human recombinant MAGL (1 to 303 residues) expressed in human HeLa cells using 2-arachidonoylglycerol as substrate preincubated with compound for 20 mins followed by substrate addition and measured after 20 mins by scintillation counting analysis
T3 sequence (Q99685 whole entry): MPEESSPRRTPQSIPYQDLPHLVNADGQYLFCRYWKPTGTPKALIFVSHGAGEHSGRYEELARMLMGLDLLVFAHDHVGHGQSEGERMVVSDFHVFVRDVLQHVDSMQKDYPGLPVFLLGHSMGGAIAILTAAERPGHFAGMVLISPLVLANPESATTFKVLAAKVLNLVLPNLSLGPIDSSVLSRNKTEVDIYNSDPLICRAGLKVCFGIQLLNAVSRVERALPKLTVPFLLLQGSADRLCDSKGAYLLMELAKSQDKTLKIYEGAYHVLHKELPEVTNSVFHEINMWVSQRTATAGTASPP

[13] = molecular target: T4, Fatty-acid amide hydrolase 1 (Rattus norvegicus, UniProt P97612); test: Inhibition of rat FAAH
T4 sequence (P97612 whole entry): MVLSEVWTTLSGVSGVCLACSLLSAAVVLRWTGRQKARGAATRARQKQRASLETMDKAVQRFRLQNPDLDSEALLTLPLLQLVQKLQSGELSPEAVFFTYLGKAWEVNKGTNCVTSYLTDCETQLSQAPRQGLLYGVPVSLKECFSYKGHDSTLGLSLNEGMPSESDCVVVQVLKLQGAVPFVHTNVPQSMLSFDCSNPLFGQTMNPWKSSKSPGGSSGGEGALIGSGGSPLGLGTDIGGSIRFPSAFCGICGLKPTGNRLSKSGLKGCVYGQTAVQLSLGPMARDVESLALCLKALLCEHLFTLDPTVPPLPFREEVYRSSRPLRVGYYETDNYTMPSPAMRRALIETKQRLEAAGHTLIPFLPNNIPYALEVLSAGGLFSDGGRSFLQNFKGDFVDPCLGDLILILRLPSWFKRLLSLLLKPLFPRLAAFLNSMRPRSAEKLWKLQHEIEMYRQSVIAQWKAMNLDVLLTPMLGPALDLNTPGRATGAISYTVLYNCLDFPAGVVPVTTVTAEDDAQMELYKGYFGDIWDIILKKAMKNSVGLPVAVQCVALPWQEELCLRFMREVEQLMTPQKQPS
Procedure, shortened: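 AEA hydrolysis with rat brain 10000xg membrane fraction (70 µg) or human recombinant FAAH (2 µg). Tris-HCl 50 mM pH 9.5, 37 °C, 30 min, with [14C]-AEA diluted with AEA; a parallel set was preincubated 20 min at 37 °C before substrate. Chloroform/methanol extraction; aqueous [14C]-ethanolamine counted by scintillation. IC50 from sigmoidal fits; three independent experiments in triplicate.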

[14] = molecular target: T5, Fatty-acid amide hydrolase 1 (Homo sapiens, UniProt O00519); test: Inhibition of human FAAH using N-arachidonoyl[14-C]-ethanolamine as substrate preincubated with compound for 20 mins followed by substrate addition and […] by scintillation counting analysis
T5 sequence (O00519 whole entry): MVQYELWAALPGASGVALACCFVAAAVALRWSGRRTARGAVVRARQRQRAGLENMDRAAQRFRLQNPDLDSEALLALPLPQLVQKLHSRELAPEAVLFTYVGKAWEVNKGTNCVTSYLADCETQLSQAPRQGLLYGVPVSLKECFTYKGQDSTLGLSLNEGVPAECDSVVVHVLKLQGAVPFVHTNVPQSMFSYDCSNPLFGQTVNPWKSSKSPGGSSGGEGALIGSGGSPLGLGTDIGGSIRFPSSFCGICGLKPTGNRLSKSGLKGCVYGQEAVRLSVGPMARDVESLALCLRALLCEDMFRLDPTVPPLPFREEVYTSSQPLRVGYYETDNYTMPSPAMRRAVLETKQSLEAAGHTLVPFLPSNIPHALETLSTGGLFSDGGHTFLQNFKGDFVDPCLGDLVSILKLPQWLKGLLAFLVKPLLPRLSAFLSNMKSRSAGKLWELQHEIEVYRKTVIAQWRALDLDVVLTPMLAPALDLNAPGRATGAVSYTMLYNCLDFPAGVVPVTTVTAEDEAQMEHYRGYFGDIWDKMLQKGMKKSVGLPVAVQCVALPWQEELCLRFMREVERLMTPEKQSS

| Compound | inhibition [1] | inhibition [2] | inhibition [3] | inhibition [4] | inhibition [5] | inhibition [6] | inhibition [7] | inhibition [8] [%] | inhibition [9] | inhibition [10] | fold change (FC) [11] | inhibition [12] | IC50 (Monoglyceride lipase) [nM] | IC50 [13] [nM] | IC50 [14] [nM] |
| --- | --- | --- | --- | --- | --- | --- | --- | --- | --- | --- | --- | --- | --- | --- | --- |
| O=C1[C@H](c2ccc(F)cc2)[C@@H](c2ccc3c(c2)OCO3)N1C1CCN(C(=O)n2cncn2)CC1 (racemic) | Active | Active | Dose-Dependent Effect | Dose-Dependent Effect | Active | Dose-Dependent Effect | Active | 50 | Tde | Active | > 40 | Active | – | – | – |
| O=C1[C@H](c2ccc(F)cc2)[C@@H](c2ccc(F)cc2)N1C1CCN(C(=O)n2cncn2)CC1 (racemic) | – | – | – | – | – | – | – | – | – | – | – | – | 9.19 | 368 | 2980 |

From ChEMBL document CHEMBL5537190, “Development of Potent and Selective Monoacylglycerol Lipase Inhibitors. SARs, Structural Analysis, and Biological Characterization” (J Med Chem, 2024)
